Experimental data as given in ChEMBL document CHEMBL3856288, “Amidate Prodrugs of Deoxythreosyl Nucleoside Phosphonates as Dual Inhibitors of HIV and HBV Replication” (J Med Chem, 2016).

Tests used:
[1] = Selectivity ratio of CC50 for human HepG2(2.2.15) cells to EC50 for reduction in HBV ayw1 extracellular DNA copy number; details: read-out: Ratio CC50/EC50
Method in brief: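 HepG2 2.2.15 cells (two HBV ayw1 genome copies), 1.5 × 10^4 cells/well in DMEM with 2% FBS and G418; compound dosed in triplicate and medium renewed on day 3. On day 6, Pronase-treated supernatant HBV DNA measured by TaqMan qPCR against a standard curve, giving EC50. MTS uptake gave CC50, and the ratio was calculated from these.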

[2] = Cytotoxicity against human MT4 cells assessed as decrease in cell viability after 5 days by MTT assay; type: toxicity, cell-based
[3] = Antiviral activity against HIV2 ROD infected in human MT4 cells assessed as protection against virus-induced cytopathic effect after 5 days by MTT assay; type: functional, cell-based, Human immunodeficiency virus type 2 (ISOLATE ROD); details: Human immunodeficiency virus 2, MT4, 120 h
[4] = Selectivity index, ratio of CC50 for human MT4 cells to EC50 for HIV1 3B infected in human MT4 cells; type: toxicity, cell-based; details: read-out: Ratio CC50/EC50
[5] = Cytotoxicity against human HepG2(2.2.15) cells assessed as reduction in cell viability by MTS assay; type: toxicity, cell-based
Method in brief: (§1)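 HepG2 2.2.15 cells (stable line carrying two copies of the HBV ayw1 genome) were seeded at 1.5 × 10^4 cells/well in DMEM with 2% FBS and G418. After 16−24 h, compound was added in triplicate, and medium plus compound was renewed on day 3. On day 6, supernatant was Pronase-treated and extracellular HBV DNA was quantified by TaqMan qPCR against an HBV DNA standard curve to give EC50/EC90. Cell viability was read by MTS uptake to give CC50.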

[6] = test system: Hepatitis B virus; assay: Antiviral activity against HBV ayw1 infected in human HepG2(2.2.15) cells assessed as reduction in viral replication by measuring extracellular viral DNA copy number after 6 days by real-time qPCR method; type: functional, cell-based; details: ayw1, HepG2 2.2.15, 144 h; method in brief: as §1
[7] = Selectivity index, ratio of CC50 for human MT4 cells to EC50 for HIV2 ROD infected in human MT4 cells; type: toxicity, cell-based; details: read-out: Ratio CC50/EC50
[8] = test system: Human immunodeficiency virus 1; assay: Antiviral activity against HIV1 3B infected in human MT4 cells assessed as protection against virus-induced cytopathic effect after 5 days by MTT assay; type: functional, cell-based; details: Human immunodeficiency virus 1, 3B, MT4, 120 h
[9] = Drug level in acetone-d6/pH 7.6 Trizma buffer treated with 1'alpha-(Adenin-9-yl)-2'-deoxy-3'-O-{[N-(diisoamyl-L-aspartate)](phenoxy)methylphosphonoamidate}-L-threose assessed as baker's yeast carboxypeptidase Y-mediated compound formation at 1 mg after 3 hrs by RP-HPLC/mass spectra analysis; type: ADME; details: saccharomyces cerevisiae, in vitro, pH 7.6, 3 h
[10] = Half life in human liver microsomes at 0.1 uM in presence of NADPH-regenerating system by HPLC MS/MS method; type: ADME
Method in brief: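 Pooled liver microsomes preincubated 10 min at 37 °C with NADPH-regenerating system (1 mM NADP, 5 mM G6P, 1 U/mL G6PDHase) in phosphate buffer pH 7.4, 3 mM MgCl2, 1 mM EDTA; compound added at 0.1 μM final; samples at 0, 15, 30, 45, 60 min quenched in acetonitrile/methanol, analysed by HPLC MS/MS.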

[11] = Half life in human liver S9 fraction at 100 uM by HPLC-UV method; type: ADME, subcellular
Method in brief: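 Incubation started by adding human liver S9 fraction (4 mg/mL) at 37 °C; aliquots at 0, 10, 20, 30, 60 min quenched in acetonitrile, centrifuged, supernatant analysed by C18 HPLC with UV at 260 nm; parent peak area versus time 0 gave percent remaining and half-life.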

[12] = Drug level in pH 8 phosphate buffer treated with 1'alpha-(Adenin-9-yl)-2'-deoxy-3'-O-{[N-(diisoamyl-L-aspartate)](phenoxy)methylphosphonoamidate}-L-threose at 2 mg measured every 30 mins for 14 hrs by RP-HPLC/mass spectra analysis
[13] = test system: Hepatitis B virus; assay: Antiviral activity against HBV ayw1 infected in human HepG2(2.2.15) cells assessed as reduction in viral replication by measuring intracellular viral DNA copy number after 6 days by real-time qPCR method; type: functional, cell-based; details: ayw1, HepG2 2.2.15, 144 h
Method in brief: (§2)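 The protocol was the same as the primary HepG2 2.2.15 assay (triplicate dosing, medium plus compound renewed on day 3, 6-day course). At the end, total intracellular DNA was isolated from the cells and HBV DNA copy number was measured by TaqMan qPCR to give EC50/EC90. CC50 came from MTS viability, and SI was taken as CC50/EC50.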

[14] = Selectivity ratio of CC50 for human HepG2(2.2.15) cells to EC50 for reduction in HBV ayw1 intracellular DNA copy number; type: ADME, cell-based; details: read-out: Ratio CC50/EC50; method in brief: as §2
[15] = Chemical stability of the compound in pH 8 phosphate buffer assessed as parent compound remaining at 2 mg after 14 hrs by 31P NMR method; type: physicochemical; details: read-out: Stability
Method in brief: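 Prodrug (2 mg) in 0.2 mL acetone-d6 plus 0.3 mL pH 8 buffer (0.1 M Na2HPO4 adjusted with 0.1 M HCl); in situ 31P NMR (202 MHz) at 37 °C, spectra every 30 min over 14 h; parent remaining followed by diastereomer peak disappearance.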

[16] = Drug metabolism in acetone-d6/pH 7.6 Trizma buffer assessed as baker's yeast carboxypeptidase Y-mediated (S)-2-((((3R,5R)-5-(6-amino-9H-purin-9-yl)tetrahydrofuran-3-yloxy)methyl)oxidophosphorylamino)-4-(isopentyloxy)-4-oxobutanoate formation at 1 mg after 3 hrs by RP-HPLC/mass spectra analysis; type: ADME; details: saccharomyces cerevisiae, pH 7.6, 3 h
[17] = Chemical stability of the compound in pH 1 phosphate buffer at 2 mg after 1 to 2 hrs by 31P NMR method; type: physicochemical
Method in brief: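 Prodrug (2.0 mg) dissolved in 0.2 mL acetone-d6 plus 0.3 mL pH 1 buffer (equal parts 0.2 M HCl and 0.2 M KCl); in situ 31P NMR (202 MHz) at 37 °C, spectra recorded every 30 min over 14 h, tracking loss of the diastereomer peaks.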

[18] = test system: Human immunodeficiency virus 1; assay: Antiviral activity against HIV1 3B infected in human MT2 cells assessed as protection against virus-induced cytopathic effect after 5 days by XTT assay; type: functional, cell-based; details: Human immunodeficiency virus 1, 3B, MT2, 120 h

Row | SMILES | selectivity ratio [1] | CC50 at 120 h [2] [µM] | EC50 [3] [µM] | selectivity ratio [4] | CC50 [5] [µM] | EC50 [6] [µM] | selectivity ratio [7] | EC50 [8] [µM] | EC90 [6] [µM] | Drug metabolism [9] | half-life at 0.1 µM [10] [min] | half-life at 100 µM [11] [min] | Drug metabolism [12] | EC50 [13] [µM] | EC90 [13] [µM] | selectivity ratio [14] | remaining at 14 h [15] [%] | Drug metabolism [16] | Stability [17] | EC50 [18] [µM]
1 | Cc1cn([C@H]2C[C@@H](OCP(=O)(O)O)CO2)c(=O)[nH]c1=O | > 2.49 | 297 | 23.6 | 11 | > 100 | 40.2 | 13 | 27.1 | – | – | – | – | – | – | – | – | – | – | – | –
2 | Nc1ncnc2c1ncn2[C@@H]1OC[C@H](OCP(=O)(O)O)[C@H]1F | – | 262 | ≥ 214 | – | > 100 | 79.6 | – | ≥ 222 | > 100 | – | – | – | – | – | – | – | – | – | – | –
3 | CC(C)OC(=O)[C@H](C)NP(=O)(CO[C@H]1CO[C@@H](n2ccc(N)nc2=O)C1)Oc1ccccc1 (stereo not given in full) | > 2 | > 160 | > 160 | – | > 100 | 47.9 | – | > 160 | – | – | – | – | – | – | – | – | – | – | – | –
4 | CC(C)CCOC(=O)C[C@H](NP(=O)(O)CO[C@H]1CO[C@@H](n2cnc3c(N)ncnc32)C1)C(=O)O | – | – | – | – | – | – | – | – | – | Metabolite_Detected | – | – | – | – | – | – | – | – | – | –
5 | CC(C)OC(=O)[C@H](C)NP(=O)(CO[C@H]1CO[C@@H](n2cnc3c(N)ncnc32)C1)Oc1ccccc1 (stereo not given in full) | > 333 | 61.8 | 0.0535 | 597 | > 10 | 0.03 | 1150 | 0.103 | > 10 | – | > 60 | > 60 | – | – | – | – | – | – | – | –
6 | CC(C)CCOC(=O)C[C@H](NP(=O)(O)CO[C@H]1CO[C@@H](n2cnc3c(N)ncnc32)C1)C(=O)OCCC(C)C | – | – | – | – | – | – | – | – | – | – | – | – | Metabolite detected | – | – | – | – | – | – | –
7 | CCCOC(=O)[C@H](Cc1ccccc1)NP(=O)(CO[C@H]1CO[C@@H](n2cnc3c(N)ncnc32)C1)N[C@@H](Cc1ccccc1)C(=O)OCCC | > 1000 | 1.12 | 0.002 | 347 | > 10 | 0.01 | 570 | 0.0033 | 4.2 | – | 7 | < 10 | – | 0.03 | 6.37 | > 3330 | – | – | – | –
8 | Nc1ccn([C@H]2C[C@@H](OCP(=O)(O)O)CO2)c(=O)n1 | – | > 343 | > 343 | – | > 100 | > 100 | – | > 343 | > 100 | – | – | – | – | – | – | – | – | – | – | –
9 | CC(C)OC(=O)[C@H](C)NP(=O)(CO[C@H]1CO[C@@H](n2cnc3c(=O)[nH]c(N)nc32)C1)Oc1ccccc1 (stereo not given in full) | – | ≥ 112 | > 112 | – | > 100 | > 100 | – | > 112 | > 100 | – | – | – | – | – | – | – | – | – | – | –
10 | Nc1ccn([C@@H]2CS[C@H](CO)O2)c(=O)n1 [LAMIVUDINE] | > 200 | > 87.2 | – | > 39 | > 2 | 0.01 | > 10 | – | > 2 | – | – | – | – | < 0.01 | > 2 | > 254 | – | – | – | –
11 | CC(C)OC(=O)[C@H](C)NP(=O)(CO[C@H]1CO[C@@H](n2cnc3c(=O)[nH]c(N)nc32)C1)N[C@@H](C)C(=O)OC(C)C | – | ≥ 97.6 | > 97.6 | – | > 100 | > 100 | – | > 97.6 | > 100 | – | – | – | – | – | – | – | – | – | – | –
12 | Nc1nc2c(ncn2[C@H]2C[C@@H](OCP(=O)(O)O)CO2)c(=O)[nH]1 | – | > 302 | > 302 | – | > 100 | > 100 | – | > 302 | > 100 | – | – | – | – | – | – | – | – | – | – | –
13 | Cc1cn([C@H]2C[C@@H](OCP(=O)(N[C@@H](C)C(=O)OC(C)C)Oc3ccccc3)CO2)c(=O)[nH]c1=O (stereo not given in full) | > 38 | 127 | 0.424 | 223 | > 100 | 0.26 | 295 | 0.565 | > 10 | – | – | – | – | – | – | – | – | – | – | –
14 | Cc1cn([C@H]2C[C@@H](OCP(=O)(N[C@@H](CC(=O)OCCC(C)C)C(=O)OCCC(C)C)Oc3ccccc3)CO2)c(=O)[nH]c1=O (stereo not given in full) | 136 | 42.2 | 0.011 | 2350 | 34 | 0.25 | 3860 | 0.0173 | > 100 | – | – | – | – | – | – | – | – | – | – | –
15 | CCCOC(=O)[C@H](Cc1ccccc1)NP(=O)(CO[C@H]1CO[C@@H](n2cc(C)c(=O)[nH]c2=O)C1)N[C@@H](Cc1ccccc1)C(=O)OCCC | > 36 | 56.6 | 0.0204 | 1970 | > 10 | 0.28 | 2780 | 0.0292 | > 10 | – | – | – | – | – | – | – | – | – | – | –
16 | CCCOC(=O)[C@H](Cc1ccccc1)NP(=O)(CO[C@H]1CO[C@@H](n2cnc3c(=O)[nH]c(N)nc32)C1)N[C@@H](Cc1ccccc1)C(=O)OCCC | – | > 62 | > 62 | – | > 100 | > 100 | – | > 62 | – | – | – | – | – | – | – | – | – | – | – | –
17 | CC(C)OC(=O)[C@H](C)NP(=O)(CO[C@H]1CO[C@@H](n2ccc(N)nc2=O)C1)N[C@@H](C)C(=O)OC(C)C | – | ≥ 193 | > 193 | – | > 100 | > 100 | – | > 193 | > 100 | – | – | – | – | – | – | – | – | – | – | –
18 | CC(C)CCOC(=O)C[C@H](NP(=O)(CO[C@H]1CO[C@@H](n2cnc3c(N)ncnc32)C1)Oc1ccccc1)C(=O)OCCC(C)C (stereo not given in full) | > 1250 | 16.9 | 0.0036 | 792 | 35.2 | 0.01 | 4810 | 0.0216 | 0.98 | – | 8 | 12.1 | – | < 0.01 | 0.36 | 8810 | 43 | Metabolite_Detected | Unstable | –
19 | C[C@H](Cn1cnc2c(N)ncnc21)OCP(=O)(O)O [TENOFOVIR ANHYDROUS] | – | – | – | – | – | – | – | – | – | – | – | – | – | – | – | – | – | – | – | 5
20 | Nc1ncnc2c1ncn2[C@H]1C[C@@H](OCP(=O)(O)O)CO1 | > 200 | ≥ 315 | 5.23 | ≥ 67 | > 100 | 0.5 | ≥ 60 | 4.69 | – | – | – | – | – | – | – | – | – | – | – | –
